From ChEMBL document CHEMBL1641377, “Discovery of novel, potent, selective, and orally active human glucagon receptor antagonists containing a pyrazole core” (Bioorg Med Chem Lett, 2011)
Active and inactive are the calls of the source. No cut-off for these calls is given here.

Key:
[1] = molecular target: T1, Gastric inhibitory polypeptide receptor (Homo sapiens, UniProt P48546); assay: Antagonist activity at human GIPR expressed in CHO cells assessed as inhibition of glucagon-induced cAMP accumulation; assay type: functional, cell-based
T1 sequence (P48546 whole entry): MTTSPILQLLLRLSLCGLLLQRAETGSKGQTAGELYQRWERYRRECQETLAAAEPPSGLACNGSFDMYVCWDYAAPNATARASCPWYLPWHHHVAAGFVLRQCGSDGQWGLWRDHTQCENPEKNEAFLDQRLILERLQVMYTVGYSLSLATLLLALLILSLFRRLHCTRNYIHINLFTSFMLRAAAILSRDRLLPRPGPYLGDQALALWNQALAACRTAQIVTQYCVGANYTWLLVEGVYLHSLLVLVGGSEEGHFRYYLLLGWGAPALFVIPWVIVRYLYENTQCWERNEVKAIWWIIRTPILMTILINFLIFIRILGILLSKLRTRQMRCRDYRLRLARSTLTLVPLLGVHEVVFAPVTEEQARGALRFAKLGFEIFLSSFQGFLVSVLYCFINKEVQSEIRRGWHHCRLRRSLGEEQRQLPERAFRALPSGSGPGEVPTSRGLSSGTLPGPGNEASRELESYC

[2] = test system: Mus musculus; assay: Antidiabetic activity in transgenic mouse expressing human GCGR assessed as inhibition of glucagon-induced blood glucose excursion at 30 mg/kg, po administered 3 hrs before glucagon challenge measured after 48 mins; assay type: functional, organism-based; set-up: dose 30 mg/kg
Procedure, shortened: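 hGCGR transgenic mice (only functional receptor is human GCGR), 9 per group, given compound orally, then glucagon 15 µg/kg IP 60 min later (one arm dosed 30 mpk three hours before challenge); blood glucose monitored at 12, 24, 36 and 48 min after glucagon.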

[3] = Drug level in blood of transgenic mouse expressing human GCGR at 10 mg/kg, po after 45 mins; assay type: ADME, organism-based; set-up: dose 10 mg/kg, route oral; conditions: read-out: Drug uptake
Procedure, shortened: (§1)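 Blood drug concentration sampled in hGCGR transgenic mice during the oral glucagon-challenge pharmacodynamic assay at 45 and 120 min post dose, 10 and 30 mpk groups, n = 3 per group.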

[4] = Drug level in blood of transgenic mouse expressing human GCGR at 30 mg/kg, po after 45 mins; assay type: ADME, organism-based; set-up: dose 30 mg/kg, route oral; conditions: read-out: Drug uptake; procedure, shortened: as §1
[5] = molecular target: Pituitary adenylate cyclase-activating polypeptide type I receptor (Homo sapiens, UniProt P41586); assay: Antagonist activity at human PACAPR1 expressed in CHO cells assessed as inhibition of glucagon-induced cAMP accumulation; assay type: functional, cell-based
[6] = Plasma concentration in dog at 1 to 10 mg/kg, iv after 30 mins; assay type: ADME, organism-based, Canis lupus familiaris; set-up: dose 1-10 mg/kg, route intravenous
[7] = molecular target: T2, Cytochrome P450 2C8 (Homo sapiens, UniProt P10632); assay: Inhibition of CYP2C8; assay type: ADME
T2 sequence (P10632 whole entry): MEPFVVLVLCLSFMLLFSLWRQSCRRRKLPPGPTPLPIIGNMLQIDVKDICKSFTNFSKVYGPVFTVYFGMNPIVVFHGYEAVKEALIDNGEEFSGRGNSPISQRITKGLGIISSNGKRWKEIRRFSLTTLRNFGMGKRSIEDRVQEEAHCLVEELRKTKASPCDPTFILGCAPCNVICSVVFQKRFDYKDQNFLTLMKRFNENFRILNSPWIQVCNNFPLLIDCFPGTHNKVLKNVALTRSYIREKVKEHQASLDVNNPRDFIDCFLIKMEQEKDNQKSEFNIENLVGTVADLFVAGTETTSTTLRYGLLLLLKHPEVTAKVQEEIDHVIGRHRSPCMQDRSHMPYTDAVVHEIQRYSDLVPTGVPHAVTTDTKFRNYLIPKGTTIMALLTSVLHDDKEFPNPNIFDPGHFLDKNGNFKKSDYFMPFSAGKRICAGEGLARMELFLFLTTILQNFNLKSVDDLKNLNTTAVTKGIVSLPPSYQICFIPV

[8] = test system: Mus musculus; assay: In vivo occupancy of human GCGR transfected in mouse at 30 mg/kg, po after 1 hr; assay type: functional
Procedure, shortened: (§2)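 In vivo receptor occupancy measured in hGCGR transgenic mice after oral dosing, at 1 h post-dose (30 and 10 mpk) and in a separate experiment at 1, 3 and 8 h after 10 mpk.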

[9] = test system: Mus musculus; assay: In vivo occupancy of human GCGR transfected in mouse at 10 mg/kg, po after 1 hr; assay type: functional; procedure, shortened: as §2
[10] = test system: Mus musculus; assay: In vivo occupancy of human GCGR transfected in mouse at 10 mg/kg after 3 hrs; assay type: functional; procedure, shortened: as §2
[11] = Plasma clearance in rat at 1 mg/kg, iv and 2 mg/kg, po; assay type: ADME, organism-based
[12] = Plasma clearance in dog at 0.5 mg/kg, iv and 2 mg/kg, po; assay type: ADME, organism-based, Canis lupus familiaris
[13] = Plasma clearance in rhesus monkey at 0.5 mg/kg, iv and 2 mg/kg, po; assay type: ADME, organism-based, Macaca mulatta
[14] = Volume of distribution at steady state in mouse at 1 mg/kg, iv and 2 mg/kg, po; assay type: ADME, organism-based; conditions: in vivo, read-out: Vdss
[15] = Volume of distribution at steady state in rat at 1 mg/kg, iv and 2 mg/kg, po; assay type: ADME, organism-based; conditions: in vivo, read-out: Vdss
[16] = Volume of distribution at steady state in dog at 0.5 mg/kg, iv and 2 mg/kg, po; assay type: ADME, organism-based, Canis lupus familiaris; conditions: in vivo, read-out: Vdss
[17] = Volume of distribution at steady state in rhesus monkey at 0.5 mg/kg, iv and 2 mg/kg, po; assay type: ADME, organism-based, Macaca mulatta; conditions: in vivo, read-out: Vdss
[18] = Half life in rat at 1 mg/kg, iv and 2 mg/kg, po; assay type: ADME, organism-based; conditions: in vivo
[19] = Half life in rhesus monkey at 0.5 mg/kg, iv and 2 mg/kg, po; assay type: ADME, organism-based, Macaca mulatta; conditions: in vivo
[20] = test system: Mus musculus; assay: Dose normalized AUC in mouse at 2 mg/kg, po; assay type: ADME, organism-based; set-up: dose 2 mg/kg, route oral; conditions: in vivo
[21] = test system: Rattus norvegicus; assay: Dose normalized AUC in rat at 2 mg/kg, po; assay type: ADME, organism-based; set-up: dose 2 mg/kg, route oral; conditions: in vivo
[22] = test system: Rhesus monkey; assay: Dose normalized AUC in rhesus monkey at 2 mg/kg, po; assay type: ADME, organism-based, Macaca mulatta; set-up: dose 2 mg/kg, route oral; conditions: in vivo
[23] = Cmax in mouse at 2 mg/kg, po; assay type: ADME, organism-based; set-up: dose 2 mg/kg, route oral; conditions: in vivo
[24] = Cmax in rat at 2 mg/kg, po; assay type: ADME, organism-based; set-up: dose 2 mg/kg, route oral; conditions: in vivo
[25] = Cmax in dog at 2 mg/kg, po; assay type: ADME, organism-based, Canis lupus familiaris; set-up: dose 2 mg/kg, route oral; conditions: in vivo
[26] = Bioavailability in dog at 0.5 mg/kg, iv and 2 mg/kg, po; assay type: ADME, organism-based, Canis lupus familiaris; conditions: in vivo
[27] = molecular target: Glucagon receptor (Rattus norvegicus, UniProt P30082); assay: Antagonist activity at rat GCGR assessed as inhibition of glucagon-induced cAMP accumulation; assay type: functional
[28] = Antagonist activity at rhesus monkey GCGR assessed as inhibition of glucagon-induced cAMP accumulation; assay type: functional, Macaca mulatta
[29] = test system: Rhesus monkey; assay: Antidiabetic activity in rhesus monkey assessed as inhibition of glucagon-induced blood glucose excursion at 1 to 10 mg/kg, po administered 4 hrs before glucagon challenge measured after 4 hrs; assay type: functional, organism-based; conditions: Macaca mulatta
Procedure, shortened: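 Overnight-fasted rhesus monkeys dosed with vehicle or compound 4 h before challenge; glucagon 15 µg/kg im at time zero, plasma glucose monitored every 10 min and expressed as change from time zero per group.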

[30] = Plasma concentration in rhesus monkey at 0.3 mg/kg, po after 4 hrs; assay type: ADME, organism-based, Macaca mulatta; set-up: dose 0.3 mg/kg, route oral
Procedure, shortened: (§3)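 Overnight-fasted rhesus monkeys received the oral dose 4 h before the glucagon challenge (15 µg/kg im, time zero). Plasma drug level was sampled at the time of the challenge (t = 0, n = 4). Plasma glucose was then followed every 10 min and expressed as the change from time zero.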

[31] = Plasma concentration in rhesus monkey at 1 mg/kg, po after 4 hrs; assay type: ADME, organism-based, Macaca mulatta; set-up: dose 1 mg/kg, route oral; procedure, shortened: as §3
[32] = Plasma concentration in rhesus monkey at 10 mg/kg, po after 4 hrs; assay type: ADME, organism-based, Macaca mulatta; set-up: dose 10 mg/kg, route oral; procedure, shortened: as §3

Sequence of Pituitary adenylate cyclase-activating polypeptide type I receptor (P41586 whole entry): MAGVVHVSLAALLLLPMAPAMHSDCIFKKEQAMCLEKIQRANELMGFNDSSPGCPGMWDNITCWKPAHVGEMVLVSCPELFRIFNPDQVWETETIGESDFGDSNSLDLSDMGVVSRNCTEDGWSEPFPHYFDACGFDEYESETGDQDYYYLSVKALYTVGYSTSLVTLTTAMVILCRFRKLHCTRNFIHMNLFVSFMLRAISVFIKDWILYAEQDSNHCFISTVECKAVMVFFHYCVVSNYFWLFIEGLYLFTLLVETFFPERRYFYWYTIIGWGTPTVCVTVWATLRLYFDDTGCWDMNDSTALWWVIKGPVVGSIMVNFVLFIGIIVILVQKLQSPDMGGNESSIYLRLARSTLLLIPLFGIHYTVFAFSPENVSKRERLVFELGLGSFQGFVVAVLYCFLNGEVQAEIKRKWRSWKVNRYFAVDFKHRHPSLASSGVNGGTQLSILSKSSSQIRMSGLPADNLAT
Sequence of Glucagon receptor (P30082 whole entry): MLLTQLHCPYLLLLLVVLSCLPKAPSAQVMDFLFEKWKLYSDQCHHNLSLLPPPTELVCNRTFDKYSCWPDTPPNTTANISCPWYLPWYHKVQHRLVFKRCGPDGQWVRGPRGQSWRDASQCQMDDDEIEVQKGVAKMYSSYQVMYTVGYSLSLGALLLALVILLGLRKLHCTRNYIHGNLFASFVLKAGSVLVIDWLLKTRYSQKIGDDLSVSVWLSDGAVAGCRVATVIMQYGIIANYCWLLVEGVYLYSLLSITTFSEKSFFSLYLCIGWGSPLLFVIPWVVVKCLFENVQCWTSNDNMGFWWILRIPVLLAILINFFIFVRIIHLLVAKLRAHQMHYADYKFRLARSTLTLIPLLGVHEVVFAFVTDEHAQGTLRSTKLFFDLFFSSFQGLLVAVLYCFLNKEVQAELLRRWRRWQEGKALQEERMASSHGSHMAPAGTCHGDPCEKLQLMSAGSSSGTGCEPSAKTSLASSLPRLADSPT

O=C(O)CCNC(=O)c1ccc(Cn2nc(-c3cc(Cl)cc(Cl)c3)cc2-c2ccc(OC(F)(F)F)cc2)cc1
IC50 [1]: 7.5 µM
inhibition [2]: Active
concentration at 0.75 h [3]: 3.55 µM
concentration at 0.75 h [4]: 10.3 µM
IC50 [5]: > 7 µM
concentration at 0.5 h [6]: 96 µM
IC50 [7]: 19 µM
Activity [8]: 87%
Activity [9]: 51%
Activity [10]: 60%
clearance [11]: 1.6 mL/min/kg
clearance [12]: 0.49 mL/min/kg
clearance [13]: 0.68 mL/min/kg
Vd [14]: 1.1 L/kg
Vd [15]: 0.75 L/kg
Vd [16]: 0.14 L/kg
Vd [17]: 0.55 L/kg
half-life [18]: 6.5 h
half-life [19]: 10 h
AUC [20]: 0.73 µM·kg·h/mg
AUC [21]: 11 µM·kg·h/mg
AUC [22]: 30 µM·kg·h/mg
Cmax [23]: 0.23 µM
Cmax [24]: 1.6 µM
Cmax [25]: 7.7 µM
bioavailability [26]: 46%
IC50 [27]: 2.6 µM
IC50 [28]: 0.14 µM
inhibition [29]: Active
concentration at 4 h [30]: 0.13 µM
concentration at 4 h [31]: 0.6 µM
concentration at 4 h [32]: 8.8 µM
